Calls of active or inactive are those of the source. The rule behind the calls is not given here.
Assays:
dengue virus type 2 [1] = assay: Inhibition of NS4B in Dengue virus 2 NGC infected in human HuH7 replicon cells lysates at 10 ujM incubated for 48 hrs by SDS-PAGE based pull down assay; type: subcellular; conditions: Lysate
In short: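 Huh7 cells, 4×10⁶ per T-75, infected next day with DENV-2 NGC at MOI 2.0 with 10 µM biotinylated probe, or 0.25% DMSO, for 48 h at 37 °C. Lysis in 20 mM Tris-HCl pH 7.5, 100 mM NaCl, 0.5% DDM with protease inhibitors. Lysate spiked with compound to 100 µM final, then streptavidin magnetic beads at 4 °C overnight. Bead eluates resolved on 12% SDS-PAGE; NS4B detected by anti-NS4B monoclonal Western blot.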

[2] = Cytotoxicity in human HuH7 replicon cells infected with Dengue virus 2 NGC assessed as reduction in cell viability incubated for 48 hrs by Cell-titer-Glo reagent based assay; set-up: species or system Huh-7
In short: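 Huh7 cells or Huh7 replicon cells plated, then held at 37 °C with 5% CO₂ overnight. Exposed to 2-fold serial compound dilutions for 48 h, in duplicate. Viability read with CellTiter-Glo and normalized to 0.45% DMSO wells set at 100%. CC50 from four-parameter logistic fit.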

dengue virus type 3 = assay: Antiviral activity against Dengue virus 3 D3MY05-34640 infected in human HuH7 replicon cells expressing Renilla luciferase and neomycin-resistance genes assessed as reduction in viral replication incubated for 48 hrs by luciferase reporter replicon-based assay; type: functional, organism-based; conditions: D3MY05-34640, Huh-7, 48 h
In short: (§1)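 Huh7 cells stably carrying a Renilla luciferase/neomycin-resistance replicon (DENV-1 WestPac, DENV-2 NGC, DENV-3 D3MY05-34640 or DENV-4 D4MY01-22713). Cells seeded at 10k per well and incubated overnight at 37 °C, 5% CO2. Then exposed to 2-fold serial compound dilutions for 48 h, in duplicate. Luciferase read with a live-cell substrate. EC50 from four-parameter logistic fit.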

dengue virus type 2 [3] = assay: Antiviral activity against Dengue virus 2 NGC infected in human HuH7 replicon cells expressing Renilla luciferase and neomycin-resistance genes assessed as reduction in viral replication incubated for 48 hrs by luciferase reporter replicon-based assay; type: functional, organism-based; conditions: Huh-7, 48 h; in short: as §1
dengue virus type 4 [4] = assay: Antiviral activity against Dengue virus 4 D4MY01-22713 infected in human HuH7 replicon cells expressing Renilla luciferase and neomycin-resistance genes assessed as reduction in viral replication incubated for 48 hrs by luciferase reporter replicon-based assay; type: functional, organism-based; conditions: D4MY01-22713, Huh-7, 48 h; in short: as §1
dengue virus type 1 [5] = assay: Antiviral activity against Dengue virus 1 WestPac infected in human HuH7 replicon cells expressing Renilla luciferase and neomycin-resistance genes assessed as reduction in viral replication incubated for 48 hrs by luciferase reporter replicon-based assay; type: functional, organism-based; conditions: Huh-7, 48 h; in short: as §1
dengue virus type 4 [6] = assay: Antiviral activity against Dengue virus 4 D4MY01-22713 infected in human HuH7 replicon cells expressing Renilla luciferase and neomycin-resistance genes assessed as reduction in viral replication up to 10 uM incubated for 48 hrs by luciferase reporter replicon-based assay; type: functional, organism-based; in short: as §1
dengue virus type 1 [7] = assay: Antiviral activity against Dengue virus 1 WestPac infected in human HuH7 replicon cells expressing Renilla luciferase and neomycin-resistance genes assessed as reduction in viral replication up to 10 uM incubated for 48 hrs by luciferase reporter replicon-based assay; type: functional, organism-based; in short: as §1

SMILES	inhibition (dengue virus type 2 [1])	CC50 at 48 h [2]	EC50 (dengue virus type 3)	EC50 (dengue virus type 2 [3])	EC50 (dengue virus type 4 [4])	EC50 (dengue virus type 1 [5])	Activity (dengue virus type 4 [6])	Activity (dengue virus type 1 [7])
C[C@@H](c1ccc(Cl)cc1)n1nnc2c1NC(=O)C[C@@]21C(=O)N(CCOC(=O)CCCCCCCNC(=O)CCCC[C@@H]2SC[C@@H]3NC(=O)N[C@@H]32)c2ccc(Cl)cc21	inactive	> 10000 nM	> 5000 nM	> 5000 nM				
C[C@@H](c1ccc(Cl)cc1)n1nnc2c1NC(=O)C[C@]21C(=O)N(CCCBr)c2ccc(Cl)cc21		> 10000 nM	76 nM	250 nM	3200 nM	2400 nM		
C=CCN1C(=O)[C@]2(CC(=O)Nc3c2nnn3[C@@H](C)c2ccc(Cl)cc2)c2cc(Cl)ccc21		> 10000 nM	5 nM	38 nM	> 5000 nM	2100 nM		
CCCCCCCCCCN1C(=O)[C@]2(CC(=O)Nc3c2nnn3[C@@H](C)c2ccc(Cl)cc2)c2cc(Cl)ccc21		> 10000 nM	1200 nM	> 10000 nM	7300 nM	3400 nM		
CC#CCN1C(=O)[C@]2(CC(=O)Nc3c2nnn3[C@@H](C)c2ccc(Cl)cc2)c2cc(Cl)ccc21		> 10000 nM	20 nM	63 nM	> 5000 nM	> 5000 nM		
COc1cccc(CN2C(=O)[C@]3(CC(=O)Nc4c3nnn4[C@@H](C)c3ccc(Cl)cc3)c3cc(Cl)ccc32)c1		> 10000 nM	87 nM	830 nM	6200 nM	2600 nM		
C#CCN1C(=O)[C@]2(CC(=O)Nc3c2nnn3[C@@H](C)c2ccc(Cl)cc2)c2cc(Cl)ccc21		> 10000 nM	3 nM	69 nM	> 5000 nM	> 5000 nM		
CC(C)N1C(=O)C[C@]2(C(=O)Nc3ccc(Cl)cc32)c2nnn([C@@H](C)c3ccc(Cl)cc3)c21		> 10000 nM	310 nM	860 nM	4400 nM	2100 nM		
COc1cc(CN2C(=O)[C@]3(CC(=O)Nc4c3nnn4[C@@H](C)c3ccc(Cl)cc3)c3cc(Cl)ccc32)cc(OC)c1		> 10000 nM	790 nM	3100 nM	7400 nM	3400 nM		
C[C@@H](c1ccc(Cl)cc1)n1nnc2c1N(C)C(=O)C(C)(C)[C@]21C(=O)N(C)c2ccc(Cl)cc21		> 10000 nM	> 5000 nM	> 5000 nM	> 5000 nM	> 5000 nM		
C[C@@H](c1ccc(Cl)cc1)n1nnc2c1NC(=O)C[C@]21C(=O)N(Cc2ccncc2)c2ccc(Cl)cc21		> 10000 nM	25 nM	72 nM	> 5000 nM	> 5000 nM		
COCCCN1C(=O)[C@]2(CC(=O)Nc3c2nnn3[C@@H](C)c2ccc(Cl)cc2)c2cc(Cl)ccc21		> 10000 nM	9 nM	40 nM	> 5000 nM	> 5000 nM		
C[C@@H](c1ccc(Cl)cc1)n1nnc2c1NC(=O)C[C@]21C(=O)N(CCO)c2ccc(Cl)cc21		> 10000 nM	10 nM	37 nM	> 5000 nM	> 5000 nM		
C[C@@H](c1ccc(Cl)cc1)n1nnc2c1NC(=O)C[C@]21C(=O)N(CCOC(=O)CCCCCCCNC(=O)CCCC[C@@H]2SC[C@@H]3NC(=O)N[C@@H]32)c2ccc(Cl)cc21	Active	> 10000 nM	16.7 nM	41.4 nM			inactive	inactive
C[C@@H](c1ccc(Cl)cc1)n1nnc2c1NC(=O)C[C@]21C(=O)N(Cc2ccc(Cl)cc2)c2ccc(Cl)cc21		> 10000 nM	200 nM	3300 nM	6500 nM	2200 nM		
C[C@@H](c1ccc(Cl)cc1)n1nnc2c1NC(=O)C[C@]21C(=O)N(Cc2ccccc2)c2ccc(Cl)cc21		> 10000 nM	20 nM	150 nM	> 5000 nM	2000 nM		
C[C@@H](c1ccc(Cl)cc1)n1nnc2c1NC(=O)C[C@]21C(=O)N(Cc2ccc(Cl)c(F)c2)c2ccc(Cl)cc21		> 10000 nM	290 nM	4000 nM	5100 nM	1500 nM		
C[C@@H](c1ccc(Cl)cc1)n1nnc2c1NC(=O)C[C@]21C(=O)N(CCCCCl)c2ccc(Cl)cc21		> 10000 nM	19 nM	73 nM	> 5000 nM	> 5000 nM		
C[C@@H](c1ccc(Cl)cc1)n1nnc2c1NC(=O)C[C@]21C(=O)N(CCN2CCN(C)CC2)c2ccc(Cl)cc21		> 10000 nM	30 nM	300 nM	> 5000 nM	> 5000 nM		
C[C@@H](c1ccc(Cl)cc1)n1nnc2c1NC(=O)C[C@]21C(=O)N(CCN2CCCC2)c2ccc(Cl)cc21		> 10000 nM	6 nM	38 nM	> 5000 nM	> 5000 nM		
CCOC(CN1C(=O)[C@]2(CC(=O)Nc3c2nnn3[C@@H](C)c2ccc(Cl)cc2)c2cc(Cl)ccc21)OCC		> 10000 nM	76 nM	290 nM	> 5000 nM	> 5000 nM		
COC(=O)CN1C(=O)[C@]2(CC(=O)Nc3c2nnn3[C@@H](C)c2ccc(Cl)cc2)c2cc(Cl)ccc21		> 10000 nM	11 nM	77 nM	> 5000 nM	> 5000 nM		
C[C@@H](c1ccc(Cl)cc1)n1nnc2c1NC(=O)C[C@]21C(=O)N(CCc2ccccc2)c2ccc(Cl)cc21		> 10000 nM	190 nM	600 nM	> 5000 nM	1100 nM		
CCN1C(=O)[C@]2(CC(=O)Nc3c2nnn3[C@@H](C)c2ccc(Cl)cc2)c2cc(Cl)ccc21		> 10000 nM	6 nM	24 nM	> 5000 nM	2500 nM		
CCCCN1C(=O)[C@]2(CC(=O)Nc3c2nnn3[C@@H](C)c2ccc(Cl)cc2)c2cc(Cl)ccc21		> 10000 nM	18 nM	75 nM	> 5000 nM	1300 nM		
C[C@@H](c1ccc(Cl)cc1)n1nnc2c1NC(=O)C[C@]21C(=O)N(CCCCCCCCN(C)C)c2ccc(Cl)cc21		> 10000 nM	42 nM	490 nM	> 5000 nM	> 5000 nM		
CNCCN1C(=O)[C@]2(CC(=O)Nc3c2nnn3[C@@H](C)c2ccc(Cl)cc2)c2cc(Cl)ccc21		> 10000 nM	22 nM	120 nM	> 5000 nM	> 5000 nM		
C[C@@H](c1ccc(Cl)cc1)n1nnc2c1NC(=O)C[C@]21C(=O)N(CCCN2CCOCC2)c2ccc(Cl)cc21		> 10000 nM	5 nM	76 nM	> 5000 nM	> 5000 nM		
C[C@@H](c1ccc(Cl)cc1)n1nnc2c1NC(=O)C[C@]21C(=O)N(CCCCN(C)C)c2ccc(Cl)cc21		> 10000 nM	38 nM	190 nM	> 5000 nM	> 5000 nM		

Source: ChEMBL document CHEMBL4414551, “Design, Synthesis, and Biological Evaluation of Substituted 4,6-Dihydrospiro[[1,2,3]triazolo[4,5-b]pyridine-7,3'-indoline]-2',5(3H)-dione Analogues as Potent NS4B Inhibitors for the Treatment of Dengue Virus Infection” (J Med Chem, 2019)
